From ChEMBL document CHEMBL4270643, “Structure-based drug design: Synthesis and biological evaluation of quinazolin-4-amine derivatives as selective Aurora A kinase inhibitors” (Eur J Med Chem, 2018)
pIC50: −log10 of the molar value.

How the values were obtained:
[1] = system: K562; assay: Antiproliferative activity against human K562 cells after 48 hrs by CCK8 assay; assay type: functional, cell-based; settings: for pIC50: Homo sapiens, K562, 48 h, read-out: IC50; for IC50: k562
[2] = system: MCF7; assay: Antiproliferative activity against human MCF7 cells after 48 hrs by CCK8 assay; assay type: functional, cell-based; settings: for pIC50: Homo sapiens, MCF7, 48 h, read-out: IC50; for IC50: mcf7
[3] = target: Aurora kinase B (Homo sapiens, UniProt Q96GD4); assay: Inhibition of Aurora B (unknown origin) using FAM-labelled peptide as substrate pretreated for 10 mins followed by substrate addition and measured after 60 mins by fluorescence assay
Chain of Aurora kinase B (Q96GD4 whole entry): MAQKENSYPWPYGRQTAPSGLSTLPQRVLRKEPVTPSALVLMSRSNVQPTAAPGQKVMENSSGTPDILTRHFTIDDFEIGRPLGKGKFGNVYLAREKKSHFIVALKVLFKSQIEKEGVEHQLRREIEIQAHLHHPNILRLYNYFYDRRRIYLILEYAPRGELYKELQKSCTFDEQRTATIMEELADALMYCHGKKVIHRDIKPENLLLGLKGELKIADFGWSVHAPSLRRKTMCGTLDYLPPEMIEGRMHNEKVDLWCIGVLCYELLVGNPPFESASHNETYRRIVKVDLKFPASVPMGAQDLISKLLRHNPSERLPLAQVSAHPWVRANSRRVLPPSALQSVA
How it was run: (§1)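 Kinase IC50 values are the mean of at least two independent experiments; selectivity is the Aurora A/B ratio of these IC50s.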

[4] = system: MDA-MB-231; assay: Antiproliferative activity against human MDA-MB-231 cells after 48 hrs by CCK8 assay; assay type: functional, cell-based; settings: MDA-MB-231, 48 h
[5] = system: MOLT-4; assay: Antiproliferative activity against human MOLT4 cells after 48 hrs by CCK8 assay; assay type: functional, cell-based; settings: for pIC50: Homo sapiens, MOLT-4, 48 h, read-out: IC50; for IC50: molt-4
[6] = system: DU-145; assay: Antiproliferative activity against human DU145 cells after 48 hrs by CCK8 assay; assay type: functional, cell-based; settings: DU-145, 48 h
[7] = system: HeLa; assay: Antiproliferative activity against human HeLa cells after 48 hrs by CCK8 assay; assay type: functional, cell-based; settings: for pIC50: Homo sapiens, HeLa, 48 h, read-out: IC50
[8] = target: T1, Aurora kinase A (Homo sapiens, UniProt O14965); assay: Inhibition of Aurora A (unknown origin) using FAM-labelled peptide as substrate pretreated for 10 mins followed by substrate addition and measured after 60 mins by fluorescence assay; how it was run: as §1
T1 sequence (O14965 whole entry): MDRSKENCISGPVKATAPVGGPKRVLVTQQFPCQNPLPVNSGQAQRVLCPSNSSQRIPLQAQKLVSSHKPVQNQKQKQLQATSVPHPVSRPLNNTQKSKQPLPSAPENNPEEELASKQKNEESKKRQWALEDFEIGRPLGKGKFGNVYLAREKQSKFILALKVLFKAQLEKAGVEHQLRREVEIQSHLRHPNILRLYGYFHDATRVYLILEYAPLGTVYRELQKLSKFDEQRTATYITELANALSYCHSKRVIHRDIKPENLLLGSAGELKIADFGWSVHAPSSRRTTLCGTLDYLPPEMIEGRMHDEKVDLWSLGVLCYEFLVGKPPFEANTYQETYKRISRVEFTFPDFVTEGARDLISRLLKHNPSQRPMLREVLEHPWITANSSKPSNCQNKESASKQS

[9] = system: SK-BR-3; assay: Antiproliferative activity against human SKBR3 cells after 48 hrs by CCK8 assay; assay type: functional, cell-based; settings: for pIC50: Homo sapiens, SK-BR-3, 48 h, read-out: IC50; for IC50: sk-br-3
[10] = species on record: Homo sapiens; assay: Selectivity ratio of IC50 for Aurora B (unknown origin) to IC50 for Aurora A (unknown origin)

| SMILES | pIC50 [1] | pIC50 [2] | pIC50 [3] | pIC50 [4] | pIC50 [5] | pIC50 [6] | pIC50 [7] | pIC50 [8] | pIC50 [9] | Ratio IC50 [10] | IC50 [1] | IC50 [2] | IC50 ([7]; hela) | IC50 [9] | IC50 [5] |
| --- | --- | --- | --- | --- | --- | --- | --- | --- | --- | --- | --- | --- | --- | --- | --- |
| Cc1cc(Nc2nc(-c3ccc4ccccc4c3)nc3ccccc23)n[nH]1 | 4.82 | < 4.52 | 5.29 | 4.96 | 4.98 | 4.98 | 5.43 | 6.89 | 5.15 | 40 | – | – | – | – | – |
| Cc1cc(Nc2nc(-c3ccccc3)nc3cc([N+](=O)[O-])ccc23)n[nH]1 | 4.92 | < 4.52 | < 4.00 | 5.01 | – | 5.13 | 5.00 | 6.49 | 5.05 | > 308 | – | – | – | – | – |
| Cc1cc(Nc2nc(-c3ccccc3)nc3ccccc23)[nH]n1 | – | – | 6.07 | – | – | – | – | 7.55 | – | – | – | – | – | – | – |
| Cc1cc(Nc2nc(-c3ccccc3)nc3cc(N4CCC(C(=O)O)CC4)ccc23)n[nH]1 | 5.26 | 5.22 | 6.90 | 4.98 | 5.66 | 4.67 | 5.73 | 8.22 | 4.79 | 20 | – | – | – | – | – |
| Cc1ccc(C(=O)c2nc(Nc3cc(C)[nH]n3)c3ccc(Cl)cc3n2)cc1 | – | – | < 4.00 | < 4.52 | – | 4.80 | – | 5.89 | – | > 77 | Not Active | Not Active | Not Active | Not Active | – |
| Cc1cc(Nc2nc(-c3ccccc3)nc3cc(F)ccc23)n[nH]1 | < 4.52 | < 4.52 | 5.20 | 4.95 | – | < 4.52 | 5.01 | 7.14 | 4.97 | 88 | – | – | – | – | Not Active |
| Cc1cc(Nc2nc(C(=O)c3ccccc3)nc3ccccc23)n[nH]1 | < 4.52 | < 4.52 | 4.94 | 4.77 | 5.05 | < 4.52 | 5.28 | 6.73 | 4.83 | 61 | – | – | – | – | – |
| COc1ccc(C(=O)c2nc(Nc3cc(C)[nH]n3)c3ccc(Cl)cc3n2)cc1 | – | – | < 4.00 | 4.91 | – | 4.90 | < 4.52 | 6.13 | – | > 134 | Not Active | Not Active | – | Not Active | – |
| Cc1cc(Nc2nc(-c3ccccc3)nc3cc(Cl)ccc23)n[nH]1 | – | < 4.52 | – | < 4.52 | – | < 4.52 | < 4.52 | 6.88 | – | – | Not Active | – | – | Not Active | Not Active |

Next, values leading:

| pIC50 [1] | pIC50 [2] | pIC50 [3] | pIC50 [4] | pIC50 [5] | pIC50 [6] | pIC50 [7] | pIC50 [8] | pIC50 [9] | Ratio IC50 [10] | IC50 [1] | IC50 [2] | IC50 ([7]; hela) | IC50 [9] | IC50 [5] | SMILES |
| --- | --- | --- | --- | --- | --- | --- | --- | --- | --- | --- | --- | --- | --- | --- | --- |
| 6.43 | 5.82 | < 4.22 | 5.86 | – | 5.44 | 6.28 | 6.66 | 5.56 | > 276 | – | – | – | – | – | COc1cccc(OC)c1C(=O)c1nc(Nc2cc(C)[nH]n2)c2ccc(N3CCC(C(=O)OC(C)(C)C)CC3)cc2n1 |
| 5.41 | 4.97 | 5.94 | 5.32 | – | 5.13 | 5.55 | 6.99 | 4.92 | 11 | – | – | – | – | – | Cc1cc(Nc2nc(C(C)C)nc3ccccc23)n[nH]1 |
| 5.64 | 5.38 | 6.26 | 5.72 | 5.54 | 5.20 | 6.09 | 7.60 | 5.73 | 21 | – | – | – | – | – | COc1cccc2c(Nc3cc(C)[nH]n3)nc(-c3ccccc3)nc12 |
| 5.64 | 4.88 | 5.90 | 5.51 | 5.24 | 5.35 | 5.82 | 7.16 | 5.04 | 18 | – | – | – | – | – | Cc1cc(Nc2nc(Cc3ccccc3)nc3ccccc23)n[nH]1 |
| 5.19 | 5.34 | 5.34 | 5.46 | 5.19 | 5.18 | 5.61 | 6.76 | 5.34 | 26 | – | – | – | – | – | Cc1cc(Nc2nc(-c3ccccc3)nc3c([N+](=O)[O-])cccc23)n[nH]1 |
| 5.84 | 5.20 | 6.05 | 5.58 | 5.32 | < 5.00 | 5.84 | 7.39 | 5.57 | 22 | – | – | – | – | – | COc1cccc2c(Nc3cc(C)[nH]n3)nc(Cc3ccccc3)nc12 |
| 5.17 | 5.10 | 4.84 | 5.40 | – | 5.28 | 5.11 | 5.23 | 5.21 | 2.4 | – | – | – | – | – | CN1CCN(c2ccc3c(Nc4cc[nH]n4)nc(-c4ccccc4)nc3c2)CC1 |
| 5.52 | 5.21 | – | 5.54 | 5.29 | 5.10 | 6.05 | – | 5.60 | 30 | – | – | – | – | – | Cc1cc(Nc2nc(-c3ccccc3)nc3ccccc23)n[nH]1 |
| 6.72 | 6.18 | 6.57 | 6.85 | 6.83 | 6.39 | 6.75 | 8.00 | 5.60 | 30 | – | – | – | – | – | Cc1cc(Nc2nc(-c3ccccc3)nc3cc(N4CCN(C)CC4)ccc23)n[nH]1 |
| 5.67 | 5.44 | 6.11 | 5.88 | 5.92 | 5.33 | 5.88 | 7.47 | 5.69 | 22 | – | – | – | – | – | COc1ccc2c(Nc3cc(C)[nH]n3)nc(-c3ccccc3)nc2c1 |
